Lipid droplet – modulators of hepatic lipid droplet formation; AML12 mouse hepatocytes, oleate lipid droplets, BODIPY imaging; inhibition, % at 6.5 µM; actives 0.4% (n = 240,000); AID 1656;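 active = lipid droplet intensity inhibited by at least 50%, with more than 500 cells counted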
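Technique: fluorescence imaging, 20x objective, two fields per well / Assay system: AML12 hepatocytes (mouse) / Measure: % inhibition of lipid droplet signal / Doses: 6.5 µM single-point dosing / Incubation: overnight exposure / Reagent: 100 µM oleic acid challenge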
RGS4 pot – potentiators or activators of RGS4; HEK293 M3R/inducible RGS4, carbachol calcium flux Fluo4; stronger effect = lower value; B-score at 10 µM; actives 0.92% (n = 310,000); AID 463111;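 active = B-score of the integrated calcium signal more than 4 SD below the library mean, with starting fluorescence not abnormally high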;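 also: negative B-score means reduced calcium response which marks RGS4 activation or potentiation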
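test system = M3R-expressing HEK293 line, RGS4 induced by doxycycline | probe or stimulus = carbachol at ECmax as muscarinic agonist stimulus | timing = dye loading 30 min 37 °C, buffer rest 30 min RT | signal = calcium dye Fluo4 fluorescence | evaluation = B score from integrated fluorescence ratio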
MrgX1 ag – human MrgX1 receptor agonism, primary screen | Q96LB2 | MrgX1-HEK293 cells, Fluo-4 calcium fluorescence, agonist mode; stronger effect = higher value | B-score at 10 µM | actives 0.44% (n = 310,000) | AID 588627;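 active = calcium response B-score plate-corrected fluorescence ratio at least 3 library SD, with starting fluorescence B-score inside 5 SD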
Target sequence (Q96LB2 whole entry, looked up): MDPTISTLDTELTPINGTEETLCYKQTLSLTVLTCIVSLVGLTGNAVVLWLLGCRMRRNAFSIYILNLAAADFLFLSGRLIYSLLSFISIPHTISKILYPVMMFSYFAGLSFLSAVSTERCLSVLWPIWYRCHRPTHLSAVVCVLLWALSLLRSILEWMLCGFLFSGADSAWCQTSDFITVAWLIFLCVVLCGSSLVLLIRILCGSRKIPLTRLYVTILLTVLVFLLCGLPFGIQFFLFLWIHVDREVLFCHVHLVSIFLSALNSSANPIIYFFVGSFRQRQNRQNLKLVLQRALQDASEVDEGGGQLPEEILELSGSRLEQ
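Test system: Stable human MrgX1 HEK293 cell line | Schedule: Overnight plating before 1 h dye loading | Read-out basis: Baseline-normalised fluorescence change ratio, B-scored | Detection: Kinetic calcium dye fluorescence, Fluo-4 NW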
MrgX1 antagonist – antagonists of human MrgX1 receptor; Q96LB2; MRGX1-HEK293 calcium flux, Fluo-4, BAM8-22 antagonism; stronger effect = lower value; B-score at 10 µM; actives 1.3% (n = 310,000);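 active = calcium-response B-score plate-corrected more than 3 library SD below zero, starting fluorescence within 5 deviations, no agonist response on first addition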;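 also: peak minus trough fluorescence over baseline after final BAM8-22 challenge near maximal dose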
RGS4 inh – inhibitors of human RGS4 | P49798 | HEK293 M3R/RGS4 inducible, Fluo-4 calcium flux; stronger effect = higher value; triggered by carbachol at its EC20 | B-score at 10 µM | actives 0.45% (n = 310,000);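 active = B-score, a plate-corrected calcium signal, over three deviations above library mean, with baseline fluorescence within five deviations of library mean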;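 also: RGS4 expression induced by doxycycline in cells with stable M3 receptor; B-score is computed from the integrated fluorescence ratio over baseline after carbachol; higher B-score means a larger calcium signal and so more RGS4 inhibition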
Target sequence (P49798 whole entry, looked up): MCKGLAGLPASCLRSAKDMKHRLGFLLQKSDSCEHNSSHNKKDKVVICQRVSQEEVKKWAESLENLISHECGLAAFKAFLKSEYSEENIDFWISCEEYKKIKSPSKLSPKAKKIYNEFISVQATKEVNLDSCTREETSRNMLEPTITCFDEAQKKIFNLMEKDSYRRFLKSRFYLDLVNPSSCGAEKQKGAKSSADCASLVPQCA
MrgX1 allo act – human MrgX1 positive allosteric modulation, primary screen | Q96LB2 | actives 0.63% (n = 310,000) | B-score at 10 µM | MrgX1-HEK293, Fluo-4 calcium flux, FDSS; stronger effect = higher value;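 active = plate-corrected calcium response at least 3 library SD above typical, normal starting fluorescence, not activating the receptor alone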;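 also: compound read alongside a low EC10 to EC30 dose of BAM8-22 agonist; peak minus trough fluorescence over baseline measured at the second addition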
MrgX1 ant reconf – human MrgX1 receptor antagonism, re-confirmation screen; shares compounds with MrgX1 antagonist; MrgX1-HEK293, BAM8-22 calcium flux, Fluo-4; stronger effect = lower value; remaining BAM8-22 calcium response % of control (stronger effect = lower value), % at 10 µM; actives 19% (n = 2,300); AID 602420;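 active = remaining agonist calcium response no higher than 100% minus 3 SD of agonist-only control wells, with starting fluorescence near control levels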;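 also: agonist BAM8-22 given at a near maximal EC90 to ECmax level; peak minus minimum fluorescence divided by baseline after agonist addition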
HEK293 Ca flux – MrgX1 antagonist counter-screen hit in parental HEK293 cells; shares compounds with MrgX1 antagonist; Fluo-4 calcium fluorescence, FDSS; fluorescence ratio F(max-min)/F0 at 10 µM; actives 2% (n = 4,000);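 active = duplicate-averaged calcium fluorescence ratio at least three times the standard deviation of buffer wells, a nonspecific response in parental cells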
HEK293 Ca counter – counter-screen for MrgX1 allosteric activators: effect in parental HEK293 cells; shares compounds with MrgX1 antagonist; parental HEK293 calcium flux, Fluo-4 fluorescence ratio; stronger effect = higher value; fluorescence ratio F(max-min)/F0 at 10 µM; actives 0.4% (n = 4,000); AID 624114;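 active = calcium fluorescence ratio, averaged over duplicates, at least 3 SD of the buffer-well ratio, meaning a nonspecific response in receptor-free cells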;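 also: untransfected parental HEK293 lacking MrgX1 used as counterscreen for MrgX1 allosteric activators; fluorescence change taken during the second addition on a kinetic imager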
HEK293 Ca cntr2 – activity in parental HEK293 cells lacking MrgX1 receptor; actives 8.7% (n = 4,000); Fluo-4 calcium fluorescence (FDSS); stronger effect = higher value; shares compounds with MrgX1 antagonist; fluorescence ratio F(max-min)/F0 at 10 µM;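 active = calcium fluorescence ratio at least three times the spread of buffer wells, meaning a non-specific response in parental cells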
Numbers without * were called inactive; i = inactive; . = not tested or not shown. Rows were chosen to be rich in hits. Some 3.8% of all compounds tested hit in one or more screens of this group.

SMILES	Lipid droplet	RGS4 pot	MrgX1 ag	MrgX1 antagonist	RGS4 inh	MrgX1 allo act	MrgX1 ant reconf	HEK293 Ca flux	HEK293 Ca counter	HEK293 Ca cntr2
Cc1ccc(S(=O)(=O)N(C)C)cc1NC(=O)Cn1c(CN2CCOCC2)nc2ccccc2c1=O	-4	i	i	-4.9*	i	i	i	i	i	i
O=C(O)CCCC(=O)NNC(=O)c1cccc(Br)c1	23	i	i	i	i	i	.	.	.	.
Cc1ccc(-n2c(Cc3cccn3C)nnc2SCC(=O)NCc2ccco2)cc1	.	i	i	i	i	i	.	.	.	.
CC1C(c2ccccc2)N(C)C(c2ccccc2)C(C)C1(O)C#Cc1ccccc1 (stereo not drawn)	-1	.	i	i	.	i	.	.	.	.
NC(=O)c1c(NC(=O)COC(=O)c2ccc(S(=O)(=O)Nc3ccccc3)cc2)sc2c1CCCC2	-1	i	i	i	i	i	.	.	.	.
CCCCCCCc1c(O)nc(SCCN2CCOCC2)[nH]c1=O	0	i	i	i	i	i	.	.	.	.
O=C(NCCc1ccccc1)C1CCN(C(=O)NCc2ccccc2)CC1	-4	i	i	-11*	i	i	i	i	i	i
COc1ccc(S(=O)(=O)N(CCc2ccccc2)CC(N)=O)cc1	2	i	i	-5.4*	i	i	i	i	i	i
CCNc1nc(NCC)n2c(SCC(=O)Nc3ccccc3Cl)nnc2n1	.	i	i	-8.6*	i	i	i	i	i	i
CC1CCCN(S(=O)(=O)c2ccc(NC(=O)C3CC(=O)N(c4ccccc4)C3)cc2)C1 (stereo not drawn)	-1	i	i	i	i	i	.	.	.	.
COc1cccc(C(=O)COc2ccc3c(C)cc(=O)oc3c2)c1	-17	i	i	-5.1*	i	i	83%*	i	i	i
COc1ccccc1C(=O)N/C(=C\c1cn(C)c2ccccc12)C(=O)NCCCN1CCOCC1	0	i	i	i	i	i	.	.	.	.
COC(=O)C1=C(N)Oc2cc(C)n(Cc3cccnc3)c(=O)c2C1c1cccc(OC)c1OC (stereo not drawn)	-27	i	i	-13*	i	i	i	i	i	i
COc1nc(Nc2ccccc2F)nc(OC)n1	15	i	i	-8.1*	i	i	i	i	i	i
CCN(CC)S(=O)(=O)c1ccc(Cl)c(NC(=O)COC(=O)/C=C/c2ccc(O)c(OC)c2)c1	6	i	i	i	i	i	.	.	.	.
O=C(Nc1ccccc1)c1cccc(N2CCCC2=O)c1	3	i	i	-6.7*	i	i	i	i	i	i
Brc1ccc(CNc2cc3c(cc2Br)OCCO3)cc1	3	i	i	-4.5*	i	i	i	i	i	i
CCOC(=O)N1CCN(C(=O)Cc2ccccc2OC)CC1	1	i	i	i	i	i	.	.	.	.
Cc1ccc(NS(=O)(=O)c2ccc(C(=O)NCc3ccncc3)cc2)cc1	.	i	i	-4.6*	i	i	79%*	i	i	i
COc1ccc(CNC(=O)COC(=O)Cc2ccsc2)cc1	7	i	i	-4.5*	i	i	i	i	i	i
O=C(CCNc1ccc(Cc2ccncc2)cc1)c1cccc([N+](=O)[O-])c1	-7	i	i	i	i	i	.	.	.	.
CCN(CC)c1ccc(C(=O)O)cc1	-10	i	i	-5.7*	i	i	i	i	i	i
O=C1c2ccccc2NC(c2ccc(-c3ccc(Br)cc3)o2)N1O (stereo not drawn)	.	i	i	i	i	i	.	.	.	.
Cc1ccc([N+](=O)[O-])cc1NC(=S)NCCc1ccccc1	2	i	i	i	i	i	.	.	.	.
CCCNC(=O)c1nc(C)n(-c2cc(Cl)ccc2Cl)n1	-16	i	i	-8.2*	i	i	81%*	i	i	i
SMILES	Lipid droplet	RGS4 pot	MrgX1 ag	MrgX1 antagonist	RGS4 inh	MrgX1 allo act	MrgX1 ant reconf	HEK293 Ca flux	HEK293 Ca counter	HEK293 Ca cntr2
Oc1c(Br)cc(Br)cc1C=Nc1cccc2ncccc12	.	i	i	-7.1*	i	i	83%*	i	i	i
CCN(CC(=O)Nc1ccc(NC(C)=O)cc1)C(=O)c1ccc2ccccc2c1	.	i	i	-5.1*	i	i	i	i	i	i
Brc1ccc(-c2nc3ncccn3c2NC2CCCCC2)o1	14	i	i	-5.3*	i	i	i	i	i	i
Cc1ccc(C2C3=C(CC(C)(C)CC3=O)NC3=C2C(=O)c2ccccc23)cc1 (stereo not drawn)	4	i	i	i	i	i	.	.	.	.
CC1CCN(C(=O)CCC(=O)Nc2nnc(C3CCCCC3)s2)CC1	-1	i	i	i	i	i	.	.	.	.
O=C(CSc1nnc(NC(=O)C2CC2)s1)NCc1ccccc1Cl	5	i	i	i	i	i	.	.	.	.
CCCCCCCCCCOC(=O)Cn1c(COc2ccccc2OC)[n+](C)c2ccccc21	-88	-8.4*	i	-11*	i	i	59%*	i	i	i
CSCCC(NS(=O)(=O)c1ccc(Br)cc1)C(=O)OCC(=O)NC1CC1 (stereo not drawn)	11	i	i	i	i	i	.	.	.	.
O=C(c1ccc(OC2CCN(Cc3ccc(F)cc3)CC2)cc1)N1CCCC1	-2	i	i	i	i	i	.	.	.	.
CC(/C=N\NC(=O)Cn1c(C)nc2ccccc21)=C\c1ccccc1	.	i	i	-11*	i	i	i	i	i	i
O=C(O)CCCCCn1c(SCc2cc(=O)n3ccccc3n2)nc2ccsc2c1=O	-22	i	i	i	i	i	.	.	.	.

Bioassay records from PubChem BioAssay.
